Data: ChEMBL document CHEMBL4145619, “Computer-Assisted Discovery of Retinoid X Receptor Modulating Natural Products and Isofunctional Mimetics” (J Med Chem, 2018)
Activity calls are given as the source filed them. The rule behind the calls is not given here.

Columns and labels:
[1] = biological target: T1, Retinoic acid receptor RXR-alpha (Homo sapiens) (UniProt P19793); assay: Transactivation of human Gal4-fused RXRalpha LBD expressed in HEK293T cells at 30 uM after 12 to 14 hrs by dual-glo luciferase assay; assay type: cell-based
T1 sequence (whole entry): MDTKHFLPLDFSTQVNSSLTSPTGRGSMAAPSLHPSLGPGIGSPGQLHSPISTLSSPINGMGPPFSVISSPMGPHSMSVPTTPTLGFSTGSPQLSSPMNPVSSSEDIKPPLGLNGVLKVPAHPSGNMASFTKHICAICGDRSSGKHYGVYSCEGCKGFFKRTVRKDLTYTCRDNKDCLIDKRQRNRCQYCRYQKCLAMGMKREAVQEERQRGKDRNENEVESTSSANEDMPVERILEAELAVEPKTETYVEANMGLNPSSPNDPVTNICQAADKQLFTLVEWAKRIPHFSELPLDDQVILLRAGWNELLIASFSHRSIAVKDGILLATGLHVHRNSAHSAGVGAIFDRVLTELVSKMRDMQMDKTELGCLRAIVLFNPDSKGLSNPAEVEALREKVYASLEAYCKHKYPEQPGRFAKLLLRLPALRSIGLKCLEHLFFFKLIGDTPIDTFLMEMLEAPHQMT
How it was run: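 Single-concentration selectivity profiling in Gal4-hybrid reporter gene assays in HEK293T cells. Each nuclear receptor construct (RAR, PPAR, LXR, FXR, CAR, VDR, PXR, RXR) was tested at 30 μM.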

[2] = biological target: Retinoid X receptor (Homo sapiens) (UniProt P28702+P48443+P19793); assay: Transactivation of RXR in human HepG2 cells assessed as induction of apoE mRNA expression at 30 uM after 8 hrs by qRT-PCR analysis; assay type: cell-based
How it was run: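 HepG2 cells were treated and ABCA1 or ApoE mRNA levels measured. Results are given as mean fold induction versus 0.1% DMSO vehicle ± SEM, n = 3. Significance was set at p < 0.05, 0.01 or 0.001.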

Sequence of Retinoid X receptor (Homo sapiens) (P28702 whole entry, looked up, one chain of several): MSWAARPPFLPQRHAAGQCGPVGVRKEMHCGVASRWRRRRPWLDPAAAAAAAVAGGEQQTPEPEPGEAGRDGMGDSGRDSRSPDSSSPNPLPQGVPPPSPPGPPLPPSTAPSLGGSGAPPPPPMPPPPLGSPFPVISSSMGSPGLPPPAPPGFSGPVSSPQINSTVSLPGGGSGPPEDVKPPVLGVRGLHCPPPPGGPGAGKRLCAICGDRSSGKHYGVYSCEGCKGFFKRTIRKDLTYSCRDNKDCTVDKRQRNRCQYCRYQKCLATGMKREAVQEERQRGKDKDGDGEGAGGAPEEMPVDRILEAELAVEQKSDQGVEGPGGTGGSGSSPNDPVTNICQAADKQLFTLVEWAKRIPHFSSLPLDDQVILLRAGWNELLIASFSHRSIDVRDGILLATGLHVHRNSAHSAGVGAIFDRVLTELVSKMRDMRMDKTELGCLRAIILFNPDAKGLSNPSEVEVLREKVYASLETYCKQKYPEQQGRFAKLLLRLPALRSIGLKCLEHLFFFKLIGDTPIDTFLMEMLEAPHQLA
Sequence of Retinoid X receptor (Homo sapiens) (P48443 whole entry, looked up, one chain of several): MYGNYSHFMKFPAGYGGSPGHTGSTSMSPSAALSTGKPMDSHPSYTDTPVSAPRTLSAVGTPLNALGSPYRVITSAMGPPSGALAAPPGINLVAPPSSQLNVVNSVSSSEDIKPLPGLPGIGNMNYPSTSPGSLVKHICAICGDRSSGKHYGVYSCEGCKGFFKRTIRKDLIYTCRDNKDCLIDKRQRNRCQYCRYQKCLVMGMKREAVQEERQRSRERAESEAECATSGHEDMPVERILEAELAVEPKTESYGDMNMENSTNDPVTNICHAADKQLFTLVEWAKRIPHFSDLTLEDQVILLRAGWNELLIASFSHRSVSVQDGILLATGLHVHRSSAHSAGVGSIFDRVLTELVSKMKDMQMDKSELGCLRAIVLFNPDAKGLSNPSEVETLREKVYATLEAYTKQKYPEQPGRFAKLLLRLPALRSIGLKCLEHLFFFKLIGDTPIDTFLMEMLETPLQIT

Compound: CC1=C2[C@H](/C=C(\C)C(=O)O)CC[C@@H](C)[C@H]2CC1 [VALERENIC ACID]
- Activity [1]: Active
- Activity [2]: Active
